MrgX1 antag = blocks BAM8-22 activation of human MrgX1 receptor; Q96LB2; MRGX1-HEK293 calcium flux, Fluo-4, BAM8-22 antagonism; active compounds read low; AID 588676; 310,000 tested, 1.3% active; B-score at 10 µM;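 active means calcium-response B-score plate-corrected more than 3 library SD below zero, starting fluorescence within 5 deviations, no agonist response on first addition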;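 further: peak minus trough fluorescence over baseline after final BAM8-22 challenge near maximal dose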
Target sequence (Q96LB2 whole entry, looked up): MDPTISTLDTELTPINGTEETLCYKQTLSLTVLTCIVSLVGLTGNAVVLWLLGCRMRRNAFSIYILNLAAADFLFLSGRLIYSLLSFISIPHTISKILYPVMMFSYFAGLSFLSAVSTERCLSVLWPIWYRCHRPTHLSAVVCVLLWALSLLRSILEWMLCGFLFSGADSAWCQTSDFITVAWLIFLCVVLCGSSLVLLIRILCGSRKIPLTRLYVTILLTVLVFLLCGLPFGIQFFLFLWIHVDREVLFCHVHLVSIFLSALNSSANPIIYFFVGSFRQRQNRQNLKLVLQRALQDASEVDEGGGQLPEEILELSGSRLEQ
MrgX1 ag = activates human MrgX1 receptor signaling. Q96LB2. MrgX1-HEK293 cells, Fluo-4 calcium fluorescence, agonist mode; active compounds read high. B-score at 10 µM. 310,000 tested, 0.44% active. AID 588627;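 active means calcium response B-score plate-corrected fluorescence ratio at least 3 library SD, with starting fluorescence B-score inside 5 SD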
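Test system: Stable human MrgX1 HEK293 cell line | Schedule: Overnight plating before 1 h dye loading | Read-out basis: Baseline-normalised fluorescence change ratio, B-scored | Detection: Kinetic calcium dye fluorescence, Fluo-4 NW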
RGS4 inh = inhibitors of human RGS4; P49798; B-score at 10 µM; HEK293 M3R/RGS4 inducible, Fluo-4 calcium flux; active compounds read high; triggered by carbachol at its EC20; 310,000 tested, 0.45% active;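 active means B-score, a plate-corrected calcium signal, over three deviations above library mean, with baseline fluorescence within five deviations of library mean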;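 further: RGS4 expression induced by doxycycline in cells with stable M3 receptor; B-score is computed from the integrated fluorescence ratio over baseline after carbachol; higher B-score means a larger calcium signal and so more RGS4 inhibition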
Target sequence (P49798 whole entry, looked up): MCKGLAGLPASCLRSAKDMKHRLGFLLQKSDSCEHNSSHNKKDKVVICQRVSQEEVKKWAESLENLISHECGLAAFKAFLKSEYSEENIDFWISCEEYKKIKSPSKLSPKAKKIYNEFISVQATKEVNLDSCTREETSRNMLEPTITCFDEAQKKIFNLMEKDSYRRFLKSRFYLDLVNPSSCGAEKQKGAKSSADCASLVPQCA
MrgX1 PAM = allosterically activates human MrgX1 receptor signaling | Q96LB2 | MrgX1-HEK293, Fluo-4 calcium flux, FDSS; active compounds read high | B-score at 10 µM | 310,000 tested, 0.63% active | AID 588675;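 active means plate-corrected calcium response at least 3 library SD above typical, normal starting fluorescence, not activating the receptor alone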;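 further: compound read alongside a low EC10 to EC30 dose of BAM8-22 agonist; peak minus trough fluorescence over baseline measured at the second addition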
RGS4 pot = potentiators or activators of RGS4. AID 463111. 310,000 tested, 0.92% active. B-score at 10 µM. HEK293 M3R/inducible RGS4, carbachol calcium flux Fluo4; active compounds read low;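 active means B-score of the integrated calcium signal more than 4 SD below the library mean, with starting fluorescence not abnormally high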;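 further: negative B-score means reduced calcium response which marks RGS4 activation or potentiation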
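test system = HEK293 cells with stable M3R and inducible RGS4 | schedule = recording 10 s baseline at 1 Hz, 100 s post-agonist | technique = Fluo4-AM (2 µM) calcium-flux fluorescence, kinetic read | measure = Agonist-evoked peak-minus-minimum fluorescence over baseline, integrated ratio, B score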
RGS4 inh valid = validation of RGS4 inhibitors. shares compounds with RGS4 inh. HEK293 M3R/RGS4, carbachol calcium Fluo-4 fluorescence; carbachol added at its EC20; 0 = buffer wells, 100 = carbachol control. calcium response, % at 10 µM. 1,700 tested, 65% active;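 active means duplicate-averaged calcium response above the buffer-only control mean plus 5 SD of those controls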;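 further: integrated fluorescence ratio F max minus min over baseline F0; higher response in RGS4-induced cells means RGS4 inhibition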
RGS4 uninduced = checks RGS4 inhibitor effects in non-induced HEK293 M3R cells; activity (percent), % at 10 µM; AID 493000; shares compounds with RGS4 inh; carbachol calcium Fluo-4; submaximal (EC20) carbachol stimulus; buffer wells 0%, carbachol control wells 100%; 1,900 tested, 20% active; call rule not given here;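 further: RGS4 induction absent so cells express M3R without RGS4; higher means more calcium signal and flags a non-specific hit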
RGS4 inh ctr2 = signal in non-induced cells without carbachol, RGS4 inhibitor counter-screen; shares compounds with RGS4 inh; HEK293 M3R/RGS4 non-induced, Fluo-4 calcium, no carbachol; normalised: buffer wells 0%, carbachol wells 100%; calcium response (agonist-mode artifact), % at 10 µM; 1,900 tested, 22% active;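 active means duplicate-averaged calcium rise in uninduced cells above buffer wells' mean plus 5 SD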
Starred values were filed as active, the others as inactive; i = inactive; nt = no result shown. Sampled rows, rich in hits. Any-hit rate of the full collection: about 3.5%.

SMILES	MrgX1 antag	MrgX1 ag	RGS4 inh	MrgX1 PAM	RGS4 pot	RGS4 inh valid	RGS4 uninduced	RGS4 inh ctr2
C/C(=N/Nc1ccc([N+](=O)[O-])cc1)c1ccc(C)cc1C	i	i	i	i	i	nt	nt	nt
O=C(CN1CCCCC1)NNc1nc(-c2ccccc2)c2cc(Br)ccc2n1	i	i	i	i	i	nt	nt	nt
O=C1C=CC(O)(c2cc(=O)c3c(O)cc(O)cc3o2)C=C1	i	i	26*	i	i	78%*	30%*	i
Cc1ccc(S(=O)(=O)N2CCCC(C(=O)NCCc3ccccc3)C2)cc1 (stereo not drawn)	i	i	i	i	i	nt	nt	nt
CN(C)C1(CNC(=O)Nc2ccccc2)CCCCC1	i	i	4.7*	i	i	i	i	i
Cc1cc(/C=N\NC(=O)CC(=O)NC2CCCCC2)c(C)n1-c1ccc(Cl)c(Cl)c1	i	i	i	i	i	nt	nt	nt
COc1cccc(OC)c1C(=O)Nc1nc(-c2ccccc2)cs1	i	i	i	i	i	i	i	i
CCOC(=O)NC(=O)CSc1nc(-c2ccc(C)c(C)c2)cn1-c1ccccc1	i	i	i	i	i	nt	nt	nt
CC(C)N1C(=O)S/C(=C/c2ccccc2OCc2ccc(C(=O)O)cc2)C1=O	i	i	i	i	i	i	i	i
CCOC(=O)[C@H]1[C@H]2COc3cc(OC)ccc3[C@@H]2N2C(=O)N(c3cccc(Cl)c3)C(=O)[C@@]12C	i	i	i	i	i	i	i	i
Nc1c(S(=O)(=O)c2cccs2)c2nc3ccccc3nc2n1Cc1ccc2c(c1)OCO2	i	i	6.9*	i	i	9.5%*	i	i
Brc1cccc(C2Nc3cccc4cccc(c34)N2)c1	i	i	i	i	i	nt	nt	nt
CC(=O)Nc1cccc(C(=O)/C=C/c2ccc(C)cc2)c1	i	i	i	i	i	i	i	i
COc1ccc(-c2cn[nH]c2-c2ccc(O)cc2O)cc1	i	i	i	i	i	nt	nt	nt
C#CCOc1ccc(/C=C2/C(=O)NN(c3ccc(F)cc3)C2=O)cc1OC	i	i	i	i	i	nt	30%*	i
CCCCn1c(NC(C)CC)nc2c1c(=O)[nH]c(=O)n2C (stereo not drawn)	i	i	4.7*	i	i	9.5%*	i	i
Cc1noc(NS(=O)(=O)c2ccc(N/C=C\C(=O)c3ccc(F)cc3)cc2)c1C	i	i	i	i	i	nt	36%*	i
O=C(Nc1ccc2c(c1)OCCO2)c1cccnc1Oc1ccc(Cl)cc1	i	i	i	i	i	i	i	i
O=C(C1=C(O)C(=O)N(Cc2ccco2)C1c1cccc([N+](=O)[O-])c1)c1ccco1 (stereo not drawn)	i	i	i	i	i	i	i	i
Oc1ccc(-c2csc(Nc3ccccn3)n2)cc1	i	i	i	i	i	i	i	i
O=C(Nc1nc(-c2ccc(-c3ccccc3)cc2)cs1)C1=COCCO1	i	i	i	i	i	nt	i	i
CCC1(C)Cc2ccccc2-c2nc(NCCO)[nH]c(=O)c21 (stereo not drawn)	i	i	8*	i	i	20%*	i	i
O=C(CSC1=NS(=O)(=O)c2cc(Cl)ccc2N1)Nc1cccc(F)c1	i	i	i	i	i	nt	nt	nt
CCCCn1c(N)c(N(CCOC)C(=O)Cn2c(=O)oc3ccccc32)c(=O)[nH]c1=O	i	i	i	i	i	nt	nt	nt
COc1ccc(C(=O)NN/C(=N/S(=O)(=O)c2ccc(C)cc2)c2ccccc2)cc1	i	i	i	i	i	nt	nt	nt
SMILES	MrgX1 antag	MrgX1 ag	RGS4 inh	MrgX1 PAM	RGS4 pot	RGS4 inh valid	RGS4 uninduced	RGS4 inh ctr2
Cc1ccccc1NC(=O)C(=Cc1ccc(C(=O)O)cc1)C(=O)Nc1ccccc1C	nt	nt	10*	nt	i	53%*	i	i
COc1ccc(Nc2nc(N)nc(CSc3nnc(C)s3)n2)cc1	i	i	i	i	i	i	i	i
COC(=O)CCC(=O)NNC(=O)c1ccc([N+](=O)[O-])cc1	i	i	i	i	i	nt	nt	nt
CCCCOc1ccc(/C=c2\sc3ncnn3c2=O)cc1	i	i	i	i	i	i	i	i
CC(C)(C)N1C(=O)c2ccccc2NC(=O)N1Cc1ccccc1	i	i	i	i	i	nt	nt	nt
CN1C(=O)/C(=C\C=C2/CCCN2C)N(C)C1=S	i	i	i	i	i	nt	nt	nt
COc1ccc(N(Cc2cc3ccc(C)cc3[nH]c2=O)C(=O)c2ccco2)cc1	i	i	i	i	i	i	i	i
COc1ccc2c(c1)c(C(=O)CN1CCC(C(N)=O)CC1)c(C)n2C	i	i	i	i	i	i	i	i
CCCCC(NC(=O)Cc1c(C)c2cc3c(-c4ccccc4)coc3c(C)c2oc1=O)C(=O)O (stereo not drawn)	i	i	i	i	i	nt	nt	nt
CCOc1cccc(-c2c(C(=O)N/N=C/c3ccsc3)nnn2-c2nonc2N)c1	i	i	i	i	i	nt	i	i
Cc1ccc(C(=O)/C=C\C(=O)c2ccc(C)cc2)cc1	i	i	i	i	i	i	i	i
Cc1cc(O)c(C(=O)/C=C/c2cccc([N+](=O)[O-])c2)c(=O)o1	i	i	4.7*	i	i	30%*	i	i
CCOC(=O)/C(C#N)=C/c1cn(CCC(=O)O)nc1-c1cccc(Cl)c1	i	i	4.7*	i	i	i	i	i
Cc1ccc(N(CC(=O)N=Nc2c(O)[nH]c3ccccc23)S(C)(=O)=O)c(C)c1	i	i	i	i	i	i	i	i
Cc1sc(NC(=O)c2cc(-c3ccccc3)nc3ccccc23)c(C(N)=O)c1C	i	i	i	i	i	nt	i	i
